Test results published in ChEMBL document CHEMBL4118021, “Studies of TAK1-centered polypharmacology with novel covalent TAK1 inhibitors” (Bioorg Med Chem, 2017).
Active and inactive are the calls of the source. The calls are words filed in the database; no cut-off is given here.

Columns and labels:
[1] = target: Ephrin type-B receptor 2 (Homo sapiens) (UniProt P29323); assay: Inhibition of EphB2 in human SKCO1 cells at 1 uM after 4 hrs using biotin labeled FLEDDTSDPTYTSALGGKIPIR probe by mass-spectrometric analysis relative to control; assay type: cell-based
Chain of Ephrin type-B receptor 2 (Homo sapiens) (P29323 whole entry): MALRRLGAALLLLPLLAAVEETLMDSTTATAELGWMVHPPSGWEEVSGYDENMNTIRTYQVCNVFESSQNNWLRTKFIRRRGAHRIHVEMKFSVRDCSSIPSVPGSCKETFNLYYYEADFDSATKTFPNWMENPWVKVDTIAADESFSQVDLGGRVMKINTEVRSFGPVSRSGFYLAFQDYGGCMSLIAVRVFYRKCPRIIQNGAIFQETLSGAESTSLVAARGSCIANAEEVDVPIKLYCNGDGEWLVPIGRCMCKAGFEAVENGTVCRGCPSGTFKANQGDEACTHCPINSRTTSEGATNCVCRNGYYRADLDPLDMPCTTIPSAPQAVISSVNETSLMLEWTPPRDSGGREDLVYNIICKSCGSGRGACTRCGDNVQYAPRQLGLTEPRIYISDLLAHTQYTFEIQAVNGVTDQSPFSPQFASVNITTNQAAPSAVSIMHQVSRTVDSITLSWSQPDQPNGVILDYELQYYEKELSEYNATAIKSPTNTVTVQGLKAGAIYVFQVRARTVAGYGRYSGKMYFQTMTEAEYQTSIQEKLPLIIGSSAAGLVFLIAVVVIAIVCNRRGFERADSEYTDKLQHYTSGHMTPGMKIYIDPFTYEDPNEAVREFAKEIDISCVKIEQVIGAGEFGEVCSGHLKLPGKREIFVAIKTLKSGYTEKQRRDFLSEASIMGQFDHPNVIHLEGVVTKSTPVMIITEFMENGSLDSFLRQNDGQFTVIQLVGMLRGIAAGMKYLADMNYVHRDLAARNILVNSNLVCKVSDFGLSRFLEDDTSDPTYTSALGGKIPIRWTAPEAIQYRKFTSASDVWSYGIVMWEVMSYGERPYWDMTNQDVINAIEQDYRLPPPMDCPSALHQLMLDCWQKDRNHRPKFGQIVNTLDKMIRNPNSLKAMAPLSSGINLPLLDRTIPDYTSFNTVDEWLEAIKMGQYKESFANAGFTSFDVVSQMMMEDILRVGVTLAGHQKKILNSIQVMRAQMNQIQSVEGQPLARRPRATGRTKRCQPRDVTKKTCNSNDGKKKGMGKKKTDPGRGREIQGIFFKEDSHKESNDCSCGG

[2] = target: Proto-oncogene tyrosine-protein kinase Src (Homo sapiens) (UniProt P12931); assay: Inhibition of SRC in human SKCO1 cells at 1 uM after 4 hrs using biotin labeled QGAKFPIKWTAPEAALYGR probe by mass-spectrometric analysis relative to control; assay type: cell-based
Chain of Proto-oncogene tyrosine-protein kinase Src (Homo sapiens) (P12931 2-536 limits assumed): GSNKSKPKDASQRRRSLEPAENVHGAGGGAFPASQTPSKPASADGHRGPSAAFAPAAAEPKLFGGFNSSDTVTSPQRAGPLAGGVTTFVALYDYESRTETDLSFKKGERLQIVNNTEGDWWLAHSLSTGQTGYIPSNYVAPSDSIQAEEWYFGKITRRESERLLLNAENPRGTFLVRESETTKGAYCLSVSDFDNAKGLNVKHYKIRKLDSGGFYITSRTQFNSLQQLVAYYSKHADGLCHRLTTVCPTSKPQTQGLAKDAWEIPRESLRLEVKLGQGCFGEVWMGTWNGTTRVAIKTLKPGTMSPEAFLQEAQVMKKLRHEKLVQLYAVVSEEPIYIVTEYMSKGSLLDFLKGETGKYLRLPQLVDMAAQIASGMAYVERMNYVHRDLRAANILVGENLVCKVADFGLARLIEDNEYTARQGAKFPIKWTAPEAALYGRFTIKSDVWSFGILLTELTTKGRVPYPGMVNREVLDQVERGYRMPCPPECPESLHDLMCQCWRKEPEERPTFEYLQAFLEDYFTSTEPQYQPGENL

[3] = target: Receptor tyrosine-protein kinase erbB-2 (Homo sapiens) (UniProt P04626); assay: Inhibition of HER2/ErbB2 in human SKCO1 cells at 1 uM after 4 hrs using biotin labeled GIWIPDGENVKIPVAIKVLR probe by mass-spectrometric analysis relative to control; assay type: cell-based
Chain of Receptor tyrosine-protein kinase erbB-2 (Homo sapiens) (P04626 whole entry): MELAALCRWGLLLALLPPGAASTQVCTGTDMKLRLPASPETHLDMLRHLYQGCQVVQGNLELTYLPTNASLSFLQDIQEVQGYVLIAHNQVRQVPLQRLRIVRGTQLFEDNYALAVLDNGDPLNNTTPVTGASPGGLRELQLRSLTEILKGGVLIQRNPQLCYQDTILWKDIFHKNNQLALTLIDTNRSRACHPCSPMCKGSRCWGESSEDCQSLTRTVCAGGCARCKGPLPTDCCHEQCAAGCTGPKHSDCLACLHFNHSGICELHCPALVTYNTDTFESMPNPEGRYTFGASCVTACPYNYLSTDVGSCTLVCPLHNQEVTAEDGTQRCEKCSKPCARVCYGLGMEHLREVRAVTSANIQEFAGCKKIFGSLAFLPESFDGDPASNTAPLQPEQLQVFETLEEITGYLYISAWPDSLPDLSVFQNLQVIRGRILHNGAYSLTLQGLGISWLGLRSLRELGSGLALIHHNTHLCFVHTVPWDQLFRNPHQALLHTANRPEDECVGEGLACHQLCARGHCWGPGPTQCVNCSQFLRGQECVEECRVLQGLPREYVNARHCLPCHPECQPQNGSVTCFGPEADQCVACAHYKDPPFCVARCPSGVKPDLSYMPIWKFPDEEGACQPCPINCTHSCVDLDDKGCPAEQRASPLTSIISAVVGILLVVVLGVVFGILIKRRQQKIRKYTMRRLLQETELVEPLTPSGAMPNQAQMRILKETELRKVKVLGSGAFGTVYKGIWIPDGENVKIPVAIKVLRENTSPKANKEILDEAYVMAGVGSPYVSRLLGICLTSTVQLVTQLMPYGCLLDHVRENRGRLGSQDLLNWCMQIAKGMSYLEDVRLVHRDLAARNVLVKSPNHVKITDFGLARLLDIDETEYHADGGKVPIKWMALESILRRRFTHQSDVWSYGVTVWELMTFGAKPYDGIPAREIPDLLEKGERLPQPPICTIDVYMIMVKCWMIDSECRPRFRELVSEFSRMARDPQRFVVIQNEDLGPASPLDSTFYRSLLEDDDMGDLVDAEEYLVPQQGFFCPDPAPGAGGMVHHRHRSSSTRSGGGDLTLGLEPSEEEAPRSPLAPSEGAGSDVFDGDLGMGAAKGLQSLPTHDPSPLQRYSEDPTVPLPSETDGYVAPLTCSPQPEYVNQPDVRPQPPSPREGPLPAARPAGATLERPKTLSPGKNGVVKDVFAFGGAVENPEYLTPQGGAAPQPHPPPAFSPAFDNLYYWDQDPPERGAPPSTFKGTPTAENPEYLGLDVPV

[4] = target: T1, Dual specificity mitogen-activated protein kinase kinase 3 (Homo sapiens) (UniProt P46734); assay: Inhibition of MAP2K3 in human SKCO1 cells at 1 uM after 4 hrs using biotin labeled DVKPSNVLINK probe by mass-spectrometric analysis relative to control; assay type: cell-based
T1 sequence (whole entry): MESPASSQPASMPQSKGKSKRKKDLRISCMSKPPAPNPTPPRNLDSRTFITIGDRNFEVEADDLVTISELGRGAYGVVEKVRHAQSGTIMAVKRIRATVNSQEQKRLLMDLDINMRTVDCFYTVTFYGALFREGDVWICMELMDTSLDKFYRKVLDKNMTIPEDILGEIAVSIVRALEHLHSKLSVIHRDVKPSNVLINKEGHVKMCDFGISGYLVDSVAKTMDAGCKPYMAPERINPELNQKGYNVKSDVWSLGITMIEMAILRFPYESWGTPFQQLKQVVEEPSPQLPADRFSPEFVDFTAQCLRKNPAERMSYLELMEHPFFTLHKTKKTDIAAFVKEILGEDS

[5] = target: Serine/threonine-protein kinase Nek7 (Homo sapiens) (UniProt Q8TDX7); assay: Inhibition of NEK7 in human SKCO1 cells at 1 uM after 4 hrs using biotin labeled DIKPANVFITATGVVK probe by mass-spectrometric analysis relative to control; assay type: cell-based
Chain of Serine/threonine-protein kinase Nek7 (Homo sapiens) (Q8TDX7 whole entry, looked up): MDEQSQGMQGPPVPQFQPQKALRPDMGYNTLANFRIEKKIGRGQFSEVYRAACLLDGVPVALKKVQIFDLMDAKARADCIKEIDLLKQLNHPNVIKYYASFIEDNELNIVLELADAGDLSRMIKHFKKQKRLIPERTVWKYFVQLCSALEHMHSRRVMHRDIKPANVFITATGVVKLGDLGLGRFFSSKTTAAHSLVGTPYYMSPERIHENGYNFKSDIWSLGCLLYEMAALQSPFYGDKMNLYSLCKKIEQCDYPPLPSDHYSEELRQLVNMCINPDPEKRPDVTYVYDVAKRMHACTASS

[6] = target: Mitogen-activated protein kinase 14 (Homo sapiens) (UniProt Q16539); assay: Inhibition of p38a in human SKCO1 cells at 1 uM after 4 hrs using biotin labeled QELNKTIWEVPER probe by mass-spectrometric analysis relative to control; assay type: cell-based
Chain of Mitogen-activated protein kinase 14 (Homo sapiens) (Q16539 whole entry): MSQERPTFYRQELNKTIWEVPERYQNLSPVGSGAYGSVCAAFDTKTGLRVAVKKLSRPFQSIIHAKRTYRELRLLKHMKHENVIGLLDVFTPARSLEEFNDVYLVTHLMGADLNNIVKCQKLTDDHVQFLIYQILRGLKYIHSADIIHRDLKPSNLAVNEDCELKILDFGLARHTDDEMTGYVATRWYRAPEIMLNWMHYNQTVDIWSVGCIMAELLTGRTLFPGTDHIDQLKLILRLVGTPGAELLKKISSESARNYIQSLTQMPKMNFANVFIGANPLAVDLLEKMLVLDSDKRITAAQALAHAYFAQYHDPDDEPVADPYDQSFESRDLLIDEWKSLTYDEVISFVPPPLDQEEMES
Procedure, shortened: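 Live SK-CO-1 cells were treated at 1 μM for 4 h alongside DMSO controls, then lysed. Lysates were labelled with a lysine-reactive ATP or ADP-biotin probe, and probe-dependent peptide recovery was quantified by mass spectrometry. Inhibition (%) is relative to DMSO-treated cells.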

MOLM-14 = assay: Antiproliferative activity against human MOLM14 cells harboring FLT3-ITD mutant at […] to […] nM after 72 hrs by CellTiter-Glo assay; assay type: functional, cell-based
NALM-6 = assay: Antiproliferative activity against human NALM6 cells harboring NARS A146T mutant at […] to […] nM after 72 hrs by CellTiter-Glo assay; assay type: functional, cell-based
SW-620 = assay: Antiproliferative activity against human SW620 cells harboring KRAS G12V mutant after 72 hrs by CellTiter-Glo assay; assay type: functional, cell-based; details: SW-620, 72 h
SK-CO-1 = assay: Antiproliferative activity against human SKCO1 cells harboring KRAS G12V mutant after 72 hrs by CellTiter-Glo assay; assay type: functional, cell-based; details: SK-CO-1, 72 h
[7] = Antiproliferative activity against human SW156 cells harboring wild type KRAS after 72 hrs by CellTiter-Glo assay; assay type: functional, cell-based
HEL = assay: Antiproliferative activity against human HEL cells at […] to […] nM after 72 hrs by CellTiter-Glo assay; assay type: functional, cell-based
U-937 = assay: Antiproliferative activity against human U937 cells at […] to […] nM after 72 hrs by CellTiter-Glo assay; assay type: functional, cell-based
[8] = test system: MAP4K2 / germinal center kinase (Homo sapiens); assay: Inhibition of GCK in human SKCO1 cells at 1 uM after 4 hrs using biotin labeled DIKGANLLLTLQGDVK probe by mass-spectrometric analysis relative to control
[9] = target: T2, Dual specificity mitogen-activated protein kinase kinase 4 (Homo sapiens) (UniProt P45985); assay: Inhibition of MAP2K4 in human SKCO1 cells at 1 uM after 4 hrs using biotin labeled DIKPSNILLDR probe by mass-spectrometric analysis relative to control; assay type: cell-based
T2 sequence (whole entry): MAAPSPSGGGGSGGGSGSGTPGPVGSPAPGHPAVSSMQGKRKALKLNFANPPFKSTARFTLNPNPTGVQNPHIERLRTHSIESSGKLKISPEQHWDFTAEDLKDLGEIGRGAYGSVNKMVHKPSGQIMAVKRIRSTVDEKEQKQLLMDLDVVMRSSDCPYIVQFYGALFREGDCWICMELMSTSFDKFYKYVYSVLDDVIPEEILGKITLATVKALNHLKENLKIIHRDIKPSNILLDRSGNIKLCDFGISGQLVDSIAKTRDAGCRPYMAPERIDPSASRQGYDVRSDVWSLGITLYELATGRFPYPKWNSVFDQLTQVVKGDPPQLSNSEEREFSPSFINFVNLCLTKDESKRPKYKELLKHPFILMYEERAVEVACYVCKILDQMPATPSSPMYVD

[10] = target: T3, Mitogen-activated protein kinase kinase kinase 7 (Homo sapiens) (UniProt O43318); details: 0.6 uM
T3 sequence (whole entry): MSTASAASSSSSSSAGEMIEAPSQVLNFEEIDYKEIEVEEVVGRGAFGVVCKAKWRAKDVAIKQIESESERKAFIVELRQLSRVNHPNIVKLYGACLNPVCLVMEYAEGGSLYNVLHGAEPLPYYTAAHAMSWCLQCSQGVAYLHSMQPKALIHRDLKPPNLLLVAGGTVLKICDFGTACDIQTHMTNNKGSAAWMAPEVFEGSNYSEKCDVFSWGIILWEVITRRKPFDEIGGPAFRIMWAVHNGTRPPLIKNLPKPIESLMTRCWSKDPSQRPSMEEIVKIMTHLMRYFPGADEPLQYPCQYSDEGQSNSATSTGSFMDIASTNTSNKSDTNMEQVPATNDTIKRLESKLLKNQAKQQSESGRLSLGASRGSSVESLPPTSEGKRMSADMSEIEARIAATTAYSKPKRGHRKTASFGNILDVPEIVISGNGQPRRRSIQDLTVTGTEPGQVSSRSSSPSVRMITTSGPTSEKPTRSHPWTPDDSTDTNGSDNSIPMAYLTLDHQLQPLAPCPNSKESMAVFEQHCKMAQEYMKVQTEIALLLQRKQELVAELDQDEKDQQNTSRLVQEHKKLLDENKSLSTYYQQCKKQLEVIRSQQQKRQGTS

[11] = target: T3, Mitogen-activated protein kinase kinase kinase 7 (Homo sapiens); details: 0.6 uM; remark: listed apart in the source

SMILES | inhibition [1] | inhibition [2] | inhibition [3] | inhibition [4] | inhibition [5] | inhibition [6] | Activity (MOLM-14) | Activity (NALM-6) | IC50 (SW-620) | IC50 (SK-CO-1) | IC50 [7] | Activity (HEL) | Activity (U-937) | inhibition [8] | inhibition [9] | inhibition [10] | inhibition [11]
C=CC(=O)Nc1ccccc1Oc1nc(Nc2cnn(CCOC)c2)ncc1Cl | 13.7% | -0.9% | -2.2% | 10.9% | -0.4% | 12.7% | Active | inactive | 506 nM | 318 nM | 3020 nM | inactive | Active | 34.3% |  |  | 
C=CC(=O)Nc1ccccc1Nc1nc(Nc2ccc(N3CCN(C)CC3)cc2)ncc1Cl |  |  |  |  |  |  | Active | inactive |  |  |  | inactive | Active | 37.1% | 24.9% | Active | Active
COc1cc(O)c2c(c1)/C=C/C[C@H](O)[C@H](O)C(=O)/C=C\C[C@H](C)OC2=O | 24.2% | 8.5% | 14.5% | 33.5% | 4.9% | 10.2% |  |  | 2540 nM | 250 nM | 2020 nM |  |  |  | 26.2% | Active | Active
